In the library only some 4% were active in any assay of this set; here they are far more common.
E-sel inducer: E-selectin induction on HUVECs. P16581. HUVEC E-selectin immunofluorescence imaging; normalized: neutral wells 0, TNF-alpha wells 100. activation, % at 7.58 µM. 260,000 tested, 0.37% active. AID 686992;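 active means mean E-selectin-positive cell signal at least 10% of the positive control, reached in at least 60% of replicates, without over 20% cell loss; inconclusive means no rule given, readout overlaps actives, possibly toxicity-flagged; inactive means the rest, including those meeting only one limit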
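material = human umbilical vein endothelial cells (HUVEC), E-selectin induction | quantity = 3,000 cells/well | medium = EGM-2 growth medium on 0.1% gelatin-coated wells | technique = immunofluorescence imaging | read-out basis = % PE-positive cells | control set = TNF-alpha positive control, DMSO neutral control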
FN deposit inh: fibronectin deposition inhibition | AH1F fibroblasts, Alexa488-fibronectin deposition fluorescence, overnight | inhibition, % at 12.6 µM | 350,000 tested, 0.086% active | AID 743247;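 active means mean inhibition across replicates of 30% or more, regardless of how many single replicates reach that level; inconclusive means mean under 30% yet at least half of replicates reach 30%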
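Schedule: 1 h cell adhesion before compound, then overnight fibronectin incubation; test system: AH1F fibroblast monolayer depositing Alexa488-labelled fibronectin into matrix; quantity: 10000 AH1F cells per well; probe or stimulus: fluorescent fibronectin at 24 nM final; signal: fluorescence, ex 485 nm, em 525 nm; evaluation: percent inhibition as loss of matrix-bound fibronectin fluorescence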
rRNA inh HTS: inhibitors of bacterial rRNA selective over humanized ribosomes; 350,000 tested, 1.6% active; E. coli WT GFP vs humanized-ribosome RFP mutants, fluorescence, 24 h; hits give low values; DMSO median 0, no signal -100; GFP signal change (wild-type ribosome), % (no concentration beside the values); AID 720706;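 active means significant combined selectivity score with lowered wild-type GFP, culture density cut under 30%, mutant RFP and density less affected; inactive means any of these conditions unmet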
FGF22 binding: shifts melting point of recombinant human FGF22; Q9HCT0; recombinant FGF22 thermal shift, SYPRO orange fluorescence; percent of sucrose octasulfate shift, DMSO zero; activity (Tm shift, normalised), % at 9.99 µM; 340,000 tested, 1.5% active; AID 651658;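 active means mean Tm shift, scaled 0 neutral to 100 positive control, at about 1.3% or above, every replicate too, limit read from the data; inconclusive means no clear call, values can overlap the other calls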
Target sequence (Q9HCT0 whole entry, looked up): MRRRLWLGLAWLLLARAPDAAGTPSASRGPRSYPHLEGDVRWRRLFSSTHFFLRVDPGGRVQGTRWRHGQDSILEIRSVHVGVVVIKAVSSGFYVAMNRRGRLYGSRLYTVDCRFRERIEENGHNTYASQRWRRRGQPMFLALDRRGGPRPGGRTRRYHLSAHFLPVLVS
Statin myotox sup: suppression of simvastatin myotoxicity; AID 602340; C2C12 myotubes + simvastatin, ATP luminescence, 48 h; scaled: DMSO 0, geranylgeraniol control 100; 330,000 tested, 0.78% active; rescue of ATP level, % at 7.49 µM;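 active means mean ATP rescue above about 67%, or every replicate alone reaching that limit, limit read from the data, passing the limit was not always enough; inconclusive means no clear call, values can overlap the other calls; inactive means mean under the limit and some replicate under it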;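 further: myotubes were challenged with 10 µM simvastatin during compound exposure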
SIRT5 inh: inhibitors of human sirtuin-5 desuccinylase. 330,000 tested, 1.1% active. inhibition, % at 15 µM. Purified SirT5, succinyl-peptide AMC, trypsin-coupled fluorescence. Q9NXA8; in the data active means inhibition above about 15%; inconclusive means no clear call, values can overlap the other calls
Target sequence (Q9NXA8 whole entry, looked up): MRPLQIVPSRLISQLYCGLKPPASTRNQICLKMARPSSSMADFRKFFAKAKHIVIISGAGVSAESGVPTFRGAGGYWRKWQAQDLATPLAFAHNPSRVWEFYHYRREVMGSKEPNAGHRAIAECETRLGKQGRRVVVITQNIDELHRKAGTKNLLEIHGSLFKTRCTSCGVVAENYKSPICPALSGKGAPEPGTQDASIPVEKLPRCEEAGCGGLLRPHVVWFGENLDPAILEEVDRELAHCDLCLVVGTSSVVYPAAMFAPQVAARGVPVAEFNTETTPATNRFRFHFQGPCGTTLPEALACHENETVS
Large screens that a line does not name were inactive.

C[C@H]1CN([C@@H](C)CO)C(=O)Cc2cc(NC(=O)CCN3CCOCC3)ccc2O[C@H]1CN(C)C(=O)NC1CCCCC1	none
CC(=O)N(C)C[C@H]1Oc2cc(Br)ccc2S(=O)(=O)N([C@@H](C)CO)C[C@H]1C	none
NNc1ccccc1C(F)(F)F	FGF22 binding 43 (no result: Statin myotox sup)
CC(C)(C)C1CCC(C(=O)Nc2ccc(N3CCOCC3)cc2N2CCOCC2)CC1 (centres undefined)	rRNA inh HTS -20.4 (no result: E-sel inducer)
Cc1ccccc1S(=O)(=O)NCC[C@H]1CC[C@@H](NC(=O)C2CCOCC2)[C@@H](CO)O1	none (no result: FN deposit inh)
COC(=O)C[C@H]1C=C[C@H](NS(=O)(=O)c2ccc(OC)cc2)[C@@H](CO)O1	none
C[C@@H]1CN([C@H](C)CO)C(=O)c2cc(NC(=O)CCC(F)(F)F)ccc2O[C@H]1CN(C)C(=O)NC1CCCCC1	none (no result: FN deposit inh)
Cc1noc(C)c1NC(=O)Nc1ccc2c(c1)CC(=O)N([C@@H](C)CO)C[C@@H](C)[C@H](CN(C)Cc1ccccc1)O2	none (no result: FN deposit inh)
CN1c2ccccc2Oc2nnc(N3CCN(Cc4ccccc4)CC3)cc21	FGF22 binding 43.4 (no result: E-sel inducer, FN deposit inh, SIRT5 inh)
COc1ccccc1CNC(=O)C[C@H]1CC[C@H](NC(=O)CC2CC2)[C@H](CO)O1	none
C[C@@H]1CCCCO[C@@H](CN(C)C(=O)CCCN(C)C)[C@H](C)CN([C@@H](C)CO)C(=O)c2cc(NS(=O)(=O)c3cccs3)ccc2O1	FGF22 binding 1.3 (no result: FN deposit inh, Statin myotox sup)
N#Cc1cccc(-c2ccc([C@@H]3[C@@H](CO)N4CCCCN(Cc5ccccc5F)C[C@@H]34)cc2)c1	none
COc1ccc(CN(C)C[C@H]2OCCCC[C@@H](C)Oc3ccc(NC(=O)Nc4ccc(F)cc4)cc3C(=O)N([C@@H](C)CO)C[C@H]2C)cc1	none (no result: FN deposit inh)
Cc1ccc(S(=O)(=O)Nc2cccc3cccnc23)c([N+](=O)[O-])c1	FN deposit inh 34, Statin myotox sup inconclusive (no result: E-sel inducer)
O=C(CN1CCCCC1)Nc1cc(Cl)ccc1Oc1ccccc1	none (no result: Statin myotox sup)
COc1ccc(C(=O)NCc2oc(-c3ccccc3)cc2C(=O)O)cc1	rRNA inh HTS -24 (no result: E-sel inducer, FN deposit inh, FGF22 binding)
O=C(CCN1C(=O)/C(=C/c2cccc(Br)c2)SC1=S)Nc1cccnc1	none
O=C(NCc1ccncc1)Nc1ccccc1Cl	Statin myotox sup 116 (no result: E-sel inducer, rRNA inh HTS, FGF22 binding, SIRT5 inh)
CN(C(=O)c1cccc(NC(=O)Cc2ccc(NC(=O)C3CCN(C(=O)C4CCCCC4)CC3)cc2)c1)C1CCCCC1	SIRT5 inh 25.1
CN1CCN(CCOCCOc2ccc(Br)cc2Cl)CC1	none
CN(C)CCCn1c(N)c(S(=O)(=O)c2ccccc2)c2nc3ccccc3nc21	rRNA inh HTS -28 (no result: Statin myotox sup)
COc1ccc(NC(=O)CCc2nnc3ccc(N4CCC(C)CC4)nn23)cc1	none
C[C@H](O)C#Cc1ccc2c(c1)O[C@@H](CN(C)Cc1ccc(-c3ccccc3)cc1)[C@@H](C)CN([C@@H](C)CO)S2(=O)=O	SIRT5 inh 30 (no result: FN deposit inh)
O=C(/C=C/c1ccc([N+](=O)[O-])cc1)NC1CC2CCC1C2 (centres undefined)	rRNA inh HTS -28 (no result: E-sel inducer, Statin myotox sup, SIRT5 inh)
Cc1cnc(C(=O)OCC(=O)C23CC4CC(CC(C4)C2)C3)cn1	SIRT5 inh 17
O=C(Cc1ccc(NC(=O)C2CCCN(C(=O)CCc3ccccc3)C2)cc1)Nc1cccc(C(=O)N2CCCCC2)c1 (centres undefined)	none
Cc1ccc(C(=O)C(C(=O)/C=C/c2ccccc2)=C2SCCCS2)cc1	Statin myotox sup 113 (no result: E-sel inducer, FN deposit inh, rRNA inh HTS, FGF22 binding, SIRT5 inh)
Cc1cc(N/N=C/c2ccccc2)nc(NCc2ccccc2)n1	rRNA inh HTS -35 (no result: E-sel inducer, FN deposit inh, Statin myotox sup)
Cc1nc(N2CCOCC2)c(C#N)c(C)c1Br	none (no result: E-sel inducer, rRNA inh HTS, FGF22 binding, SIRT5 inh)
O=C1C2C3c4ccccc4C(c4ccccc43)C2c2nc3ccccc3n21 (centres undefined)	Statin myotox sup 115 (no result: E-sel inducer, FN deposit inh, rRNA inh HTS, FGF22 binding, SIRT5 inh)
Cc1nc(C(=O)NCC(=O)c2ccc(Cl)cc2)c(C(F)(F)F)o1	none (no result: E-sel inducer)
COc1ccc(CCNC(=O)c2cc3c(=O)n4ccccc4nc3n(C3CCCCC3)c2=N)cc1OC	rRNA inh HTS -19.5 (no result: E-sel inducer)
COc1cc(Br)cc(CN2CCN(C/C=C/c3ccccc3)CC2)c1O	rRNA inh HTS -34 (no result: E-sel inducer, FN deposit inh)
c1ccn2cc(-c3ccc4c(c3)OCCO4)nc2c1	FGF22 binding 43 (no result: Statin myotox sup)
Cc1ccc(-c2csc(NC(=O)c3ccc(C)o3)n2)cc1	none (no result: rRNA inh HTS, FGF22 binding, Statin myotox sup, SIRT5 inh)

Source: PubChem
